Results reported in the array DNA melting data of Ke et al. (doi:10.1101/2024.01.08.574731).

Legend:
[1] = folding enthalpy; higher = less favourable; fluorescence melt of hairpins on a sequencing array, two-state fit; details: sodium 0.088 M
In short: (§1)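 Bootstrapped two-state fits yielded melting temperature and folding enthalpy for library hairpins. Cy3 fluorescence, with annealed Cy3 and quencher oligos, was imaged on a sequenced MiSeq flow cell in 50 mM Na-HEPES pH 8.0, 25 mM NaCl in 2.5 °C steps up to 60 °C, and normalised to pre-quench Cy3 and to control constructs. Four replicates were combined by inverse variance, and fitted temperatures were raised by 9.35 °C to match UV melts.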

[2] = melting temperature; fluorescence melt of hairpins on a sequencing array, two-state fit, raised by 9.35 °C to match UV melts; details: sodium 0.088 M
In short: as §1

| Sequence | folding enthalpy [1] [kcal/mol] | Tm [2] [°C] |
| --- | --- | --- |
| GTGGCTCGAAAGAGCAC (((.(((....)))))) | -11.8 | 51.2 |
| GATCCCTCTCGGGATC ((((((....)))))) | -34.3 | 63.5 |
| GGTTGCGAAAGCAGCACC ((((((....)))..))) | -12.4 | 41 |
| GCTTACGAAAGTATTAGC ((((((....)))..))) | -23.9 | 33.5 |
| GCGTCAGGAAACTGGCGC (((.(((....))).))) | -43.8 | 63 |
| GATCGCACTGCGATC ((((((...)))))) | -35 | 68.3 |
| CGATCCGGAAACGGTTCG (((.(((....))).))) | -32 | 49.8 |
| GATCGACTGTTCGATC ((((((....)))))) | -40.5 | 50.6 |
| GATCACACCCGTGATC ((((((....)))))) | -35.2 | 57.8 |
| GCCCAGCGAAAGCGCGGC (((..((....))..))) | -22.1 | 61.9 |
| GATCCCATCGGGGATC ((((((....)))))) | -31.1 | 59.9 |
| GCGGACGAAAGTCTCGC ((((((....))).))) | -18.9 | 55.2 |
| CGCACCGGAAACGGAGCG (((.(((....))).))) | -37.2 | 60.9 |
| GATCCGGAGTCGGATC ((((((....)))))) | -36.4 | 55.7 |
| GGAAGGACGAAAGTCTCC (((..(((....)))))) | -12.8 | 33.1 |
| GCTAGGCGAAAGCCGTGC ((..(((....)))..)) | -13.9 | 57.7 |
| GATCAAGGCATTGATC ((((((....)))))) | -34.5 | 50.5 |
| GCAGTGGGAAACCACCAC (..((((....))))..) | -12.2 | 30.6 |
| GTGATCGAAAGATCCCAC ((((((....)))..))) | -10.7 | 32.4 |
| TAGAGGAAACTCTA (((((....))))) | -8.94 | 32.1 |
| GATCCAATGCTGGATC ((((((....)))))) | -32.5 | 49.1 |
| GATCTGATCTCAGATC ((((((....)))))) | -37.1 | 51.1 |
| GGAGGTCCGAAAGGATCC (((..(((....)))))) | -12 | 38.3 |
| GCTATAGGAAACTATGGC ((.((((....)))).)) | -28.6 | 41.7 |

| Sequence | folding enthalpy [1] [kcal/mol] | Tm [2] [°C] |
| --- | --- | --- |
| GGAATACCGAAAGGTTCC (((..(((....)))))) | -16.1 | 36.4 |
| GCGAATGGTCGC ((((....)))) | -10.4 | 47.8 |
| GCATAGCGAAAGCTTCGC ((..(((....)))..)) | -10.1 | 34.6 |
| GCAGGTGCGAAAGCATGC (((..(((....)))))) | -13.5 | 43.9 |
| CGCGGAAAAACAACAACCGCG ((.................)) | -25.1 | 44.5 |
| GTATTGGGAAACCAATAC (((((((....))))))) | -43.7 | 53.8 |
| GCCGAGCGAAAGCTCAGC ((.((((....)))).)) | -18.1 | 58 |
| GCGTCTTAACGC ((((....)))) | -26.4 | 57.5 |
| GCGCAGCGAAAGCGCCGC (((..((....))..))) | -13.1 | 59.4 |
| GATCGATTTTCGATC ((((((...)))))) | -35.2 | 54.4 |
| GATCTGGACCCAGATC ((((((....)))))) | -43.8 | 53 |
| GCAACCGAAAGGTATTGC ((((((....)))..))) | -18.3 | 39.9 |
| GTATGGGGAAACCTGTAC (((..((....))..))) | -17.1 | 32.2 |
| GGGCTCGAAAGAGGACCC ((((((....)))..))) | -20.9 | 49.5 |
| AGACAGAAATGTCT (((((....))))) | -15.8 | 41.7 |
| GATCACTTTGTGATC ((((((...)))))) | -34.2 | 63.1 |
| GGTAGCGAAAGCTTGACC ((((((....)))..))) | -13.9 | 35.7 |
| GATCTGAACCCAGATC ((((((....)))))) | -28.8 | 46.1 |
| GCGTGAATACGC ((((....)))) | -31.3 | 61.2 |
| GCGGTGCGAAAGCATAGC ((..(((....)))..)) | -25.4 | 63.4 |
| GTAGGCGAAAGCCGATAC ((((((....)))..))) | -10.1 | 41.5 |
| GAGCCCGGAAACGAGCCC (.((.((....)).)).) | -14 | 29.1 |
| GTTTTCCGAAAGGATAAC (((.(((....))).))) | -28.4 | 44.9 |
| GAAGTCGGAAACGACTCC (.(((((....))))).) | -13.2 | 41.3 |

| Sequence | folding enthalpy [1] [kcal/mol] | Tm [2] [°C] |
| --- | --- | --- |
| GCCGTGCGAAAGCGCAGC ((.(.((....)).).)) | -13 | 49.1 |
| GCCAAGCGAAAGCTTTGC ((.((((....)))).)) | -21.4 | 53.4 |
| GGGTGCGAAAGCATGCCC ((((((....)))..))) | -15.7 | 49.6 |
| GGGACCCGAAAGGGCCC (((.(((....)))))) | -19 | 66 |
| GAACCCGAAAGGGCCTTC ((((((....)))..))) | -14.2 | 34.6 |
| GTGAGGTCGAAAGACCAC (((..(((....)))))) | -13 | 48.9 |
| GTGCAATCGAAAGATCAC (((..(((....)))))) | -14 | 30 |
| GCTACGCGAAAGCAAAGC (((..((....))..))) | -13.2 | 44.1 |
| GCATGTACGAAAGTATGC (((..(((....)))))) | -29.3 | 43.8 |
| GCGTATGGACGC ((((....)))) | -21 | 51.4 |
| GATCGATTGTTCGATC ((((((....)))))) | -37.4 | 53.1 |
| CGAGCGGAAACGCAGTCG ((((((....)))..))) | -13.6 | 38.1 |
| GATCATATAGATGATC ((((((....)))))) | -36.2 | 45.6 |
| GATCTTCACAAGATC ((((((...)))))) | -28.7 | 45.8 |
| GTGTGCGGAAACACACAC (((((.(....).))))) | -36.2 | 51.8 |
| GCCGGCACGAAAGTGGGC (((..(((....)))))) | -19.2 | 51.8 |
| GATCTATCTATAGATC ((((((....)))))) | -38 | 47.4 |
| GCTGAGCGAAAGCTAGGC ((..(((....)))..)) | -20.3 | 52.7 |
| GTTGAGGGAAACTTCAAC (((((.(....).))))) | -33.6 | 40.5 |
| GATCGACCTCTCGATC ((((((....)))))) | -35.8 | 50 |
| GCGCCGCGAAAGCGAGGC ((..(((....)))..)) | -13.7 | 54.8 |
| GCCAGGACGAAAGTCGGC (((..(((....)))))) | -27.3 | 52.6 |
| GTGAGATCGAAAGATCAC (((..(((....)))))) | -17.6 | 45.6 |
| GCTGGAGGAAACTCCGGC ((.((((....)))).)) | -40.4 | 57.1 |

| Sequence | folding enthalpy [1] [kcal/mol] | Tm [2] [°C] |
| --- | --- | --- |
| GATCCGGGTGCGGATC ((((((....)))))) | -41 | 63.2 |
| GGCCATGGAAACACAGCC (((..((....))..))) | -13.5 | 27.6 |
| GACAGGGGAAACCCTGCC (.(((((....))))).) | -13.8 | 46.4 |
| GCGAGAGCGAAAGCTCGC (((..(((....)))))) | -9.94 | 65.6 |
| GCTCGCGAAAGCGACAGC ((((((....)))..))) | -10.7 | 47.5 |
| GCGTGTGGAAACACGTGC ((..(((....)))..)) | -19.1 | 63.1 |
| GCCTACGAAAGTATGGC ((((((....))).))) | -24.6 | 52.3 |
| GATCGACATATCGATC ((((((....)))))) | -43.4 | 51.7 |
| GATCGGCATACCGATC ((((((....)))))) | -40.5 | 56.9 |
| GCTAACGAAAGTTGAAGC ((((((....)))..))) | -15.2 | 34.6 |
| GATGAACCGAAAGGTATC (((..(((....)))))) | -12.9 | 28.8 |
| GCTAGCGAAAGCTAAGC ((((((....))).))) | -22.4 | 54.6 |
| GCGGCGGGAAACCACCGC ((((.((....)).)))) | -41.7 | 60.3 |
| GCACTACGAAAGTATGC (((.(((....)))))) | -25.5 | 43 |
| GGGAGTGGAAACACTCTC (.(((((....))))).) | -25.1 | 51.7 |
| GATCAGAGCTCTGATC ((((((....)))))) | -53 | 54.1 |
| GCGGATGCGAAAGCACGC (((..(((....)))))) | -15.8 | 56.6 |
| GCTAAGGGAAACCTTAGC (((((((....))))))) | -40.7 | 59.8 |
| GATCGTAGCTACGATC ((((((....)))))) | -43.2 | 59 |
| GATCGTAAGTACGATC ((((((....)))))) | -32.9 | 53.3 |
| GTGCCCGGAAACGGACAC (((.(((....))).))) | -50.2 | 53.8 |
